Most compounds without a hit are left out; they make up all but 3.6% or so of the library.
PAFAH1B2 inh = PAFAH1B2 (human) inhibition; AID 492953; 340,000 tested, 1.2% active; P68402; inhibition, % at 3.39 µM; recombinant PAFAH1B2, FP-rhodamine activity probe, fluorescence polarization;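 active means inhibition above the mean of all tested compounds plus 3 SD, cut at about 24% in these data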;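 further: 0% = enzyme with DMSO and 100% = wells lacking PAFAH1B2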
Target sequence (P68402 whole entry, looked up): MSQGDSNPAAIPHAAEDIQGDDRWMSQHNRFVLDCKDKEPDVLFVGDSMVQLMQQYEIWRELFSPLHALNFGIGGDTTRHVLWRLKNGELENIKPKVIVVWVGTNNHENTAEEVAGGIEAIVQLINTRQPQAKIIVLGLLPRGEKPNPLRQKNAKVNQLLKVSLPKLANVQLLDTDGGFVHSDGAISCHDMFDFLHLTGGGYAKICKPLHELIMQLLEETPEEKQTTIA
PAFAH2 FP inh = PAFAH2 (human) inhibition. recombinant PAFAH2, FP-rhodamine activity probe, fluorescence polarization. inhibition, % at 3.39 µM. 340,000 tested, 0.99% active;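 active means inhibition above the mean over all tested compounds plus 3 SD, cut at about 30% in these data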;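 further: inhibitors block probe labeling of enzyme so polarization drops; 0% = enzyme with DMSO and 100% = wells lacking PAFAH2 protein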
PAFAH1B3 FP inh = inhibitors of human PAFAH1B3; inhibition, % at 3.39 µM; 340,000 tested, 0.28% active; Q15102; recombinant PAFAH1B3, FP-rhodamine probe, fluorescence polarization;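 active means inhibition above the screen-wide average of all tested compounds plus 3 SD, cut at about 25% in these data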;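 further: 0% = enzyme with DMSO only and 100% = wells lacking PAFAH1B3 protein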
IMP-1 inh = inhibitors of Pseudomonas aeruginosa IMP-1 metallo-beta-lactamase; purified IMP-1, nitrocefin hydrolysis, epi-absorbance fluorescence; inhibition, % at 5.6 µM; 290,000 tested, 0.45% active;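 active means inhibition above the mean plus 3 SD of all compounds in the same screening run, cut at about 4.5% in these data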;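 further: 0% = IMP-1 with DMSO and 100% = DMSO wells lacking enzyme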
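System: Purified recombinant IMP-1 metallo-beta-lactamase enzyme | Measured by: Fluorescence quenching readout, ex 480/em 530 nm | Replication: Singlicate | Incubation: 15 min preincubation plus 25 min reaction at 25 °C | Evaluation: Percent inhibition from optical density relative to buffer-blank wells | Benchmarks: DMSO with and without IMP-1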
pPAFAH FP inh = pPAFAH (human) enzyme inhibition. 330,000 tested, 1.5% active. inhibition, % at 3.39 µM. Q13093. recombinant pPAFAH, FP-rhodamine probe fluorescence polarization;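 active means inhibition above the mean inhibition across the screen plus 3 SD, cut at about 25% in these data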;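 further: inhibitors block binding of the rhodamine activity-based probe so polarization drops; 0% = enzyme with DMSO and 100% = wells lacking pPAFAH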
Target sequence (Q13093 whole entry, looked up): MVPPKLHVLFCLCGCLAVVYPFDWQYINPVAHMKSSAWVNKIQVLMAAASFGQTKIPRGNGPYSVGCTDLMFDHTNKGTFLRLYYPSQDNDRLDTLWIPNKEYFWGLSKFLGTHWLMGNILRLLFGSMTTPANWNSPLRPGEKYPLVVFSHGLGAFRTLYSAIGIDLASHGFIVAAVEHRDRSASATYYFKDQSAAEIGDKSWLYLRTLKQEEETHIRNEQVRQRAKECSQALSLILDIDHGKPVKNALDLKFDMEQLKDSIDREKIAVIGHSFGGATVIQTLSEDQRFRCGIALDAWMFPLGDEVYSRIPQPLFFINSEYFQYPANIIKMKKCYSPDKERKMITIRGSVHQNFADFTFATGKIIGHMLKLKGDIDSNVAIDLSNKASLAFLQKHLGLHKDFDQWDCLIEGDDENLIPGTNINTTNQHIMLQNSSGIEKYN
VIM-2 inhibitor = inhibitors of Pseudomonas aeruginosa VIM-2 metallo-beta-lactamase | purified VIM-2, nitrocefin hydrolysis, epi-absorbance fluorescence | inhibition, % at 5.6 µM | 290,000 tested, 0.89% active | AID 1527;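 active means inhibition above the mean of all tested compounds plus 3 SD, cutoff set per screening run, cut at about 7.5% in these data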;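 further: red hydrolysis product quenches plate fluorescence so inhibitors raise well fluorescence; 0% = enzyme with DMSO and 100% = DMSO without enzyme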
* = called active by the depositor; . = no result given.

SMILES	PAFAH1B2 inh	PAFAH2 FP inh	PAFAH1B3 FP inh	IMP-1 inh	pPAFAH FP inh	VIM-2 inhibitor
CC(Oc1ccccc1)C(=O)N=C1SC2CS(=O)(=O)CC2N1Cc1ccc(F)cc1 (configuration not stated)	5.6	2.2	2.5	-1.3	26.1*	-1.7
Cc1cc(Oc2ncccc2[N+](=O)[O-])c2cc(Cl)ccc2n1	-0.5	-0.9	2.5	-2.8	26.2*	3.0
CCCc1cc(NCCN(C)C)n2c(nc3ccccc32)c1C#N	4.6	4.5	1.1	-4.2	6.0	8.3*
Cc1ccc(N2CCN(C(=O)C3CCC(=O)N(Cc4ccc(Cl)cc4)C3)CC2)c(C)c1 (configuration not stated)	1.7	2.7	-1.0	-6.7	.	-3.1
CC1CN(C(=O)CSc2nnc(NC(=O)NC(C)(C)C)s2)CC(C)O1 (configuration not stated)	3.5	0.5	9.4	.	3.7	.
CC(=O)Nc1ccc(C2=CC(=O)C[C@H](c3ccc(Cl)cc3)C2)cc1	7.7	-5.2	5.0	.	4.8	.
O=C(O)c1cc(-n2nnnc2SCc2ccccc2F)ccc1Cl	0.7	-0.4	2.2	-2.0	1.2	10.4*
O=C(NCCC1CCCCN1S(=O)(=O)c1ccccc1)C(=O)Nc1ccc(F)cc1F (configuration not stated)	4.6	-5.8	1.5	.	-1.6	.
C[C@H]1CN([C@@H](C)CO)C(=O)c2cccc(NC(=O)Nc3ccc(C(F)(F)F)cc3)c2O[C@H]1CN(C)C	3.1	-13.4	10.4	.	29.7*	.
Cc1cc(NC(=O)C2(c3ccccc3)CCCC2)no1	24.7*	4.2	4.6	1.2	-3.6	0.2
COCCNc1c2c(nc3c(-c4ccccc4)c(C)nn13)CCC2	6.7	10.1	10.2	-2.7	10.2	5.8
CC(C)(C)C1CCC2(CC1)SCC(=O)N2c1ccccc1 (configuration not stated)	2.6	2.6	6.8	-0.1	5.4	0.8
Cn1c(COc2ccc(Cl)cc2)nnc1SCc1ncc(-c2ccccc2)o1	36.0*	14.1	12.1	-2.0	-3.9	-4.5
O=C1CC(c2ccc(O)c(O)c2)Oc2cc(O)cc(O)c21 (configuration not stated)	0.8	14.2	10.1	.	7.4	.
CCOc1cc(/C=N/N=C2/NC(=O)C(CC(=O)O)S2)ccc1OCc1ccccc1Cl (configuration not stated)	5.8	3.6	-2.7	-3.2	25.7*	-3.0
CC1CCN(C(=O)c2ccc3c(c2NCCO)C(=O)c2ccccc2C3=O)CC1	-0.7	-2.3	-3.5	-4.7	11.8	-0.3
O=C1c2cccc3c2[C@H](CCC3)CN1[C@@H]1CN2CCC1CC2	.	.	.	.	-9.5	.
O=C(NC(=S)Nc1cc([N+](=O)[O-])ccc1O)c1ccc2c(c1)OCO2	18.2	14.3	20.6	-1.3	29.4*	-6.5
CCN(CC)C(=O)[C@H]1C[C@H](CC(=O)NC/C=C(\C)CCC=C(C)C)C(=O)N2CCc3c([nH]c4ccc(Cl)cc34)[C@]12C	0.8	1.9	6.2	.	7.8	.
CC1OC23CCCCC2C(C#N)(C(=N)O3)C1(C#N)C#N (configuration not stated)	11.3	11.0	13.7	-1.1	3.1	-1.0
Cc1cc(=O)[nH]c(SCC(=O)NC(C)C2CC3CCC2C3)c1C#N (configuration not stated)	18.2	8.5	-0.2	-1.6	22.6	-2.7
CCC(NC(=S)NCc1ccc(F)cc1)c1ccc(C(C)C)cc1 (configuration not stated)	28.9*	-7.1	-9.0	-1.4	-4.6	-1.8
COc1ccc([C@H]2CC(=O)C=C(c3ccc(Cl)c(C(F)(F)F)c3)C2)cc1OC	2.3	3.2	10.1	.	1.4	.
COc1ccc(Nc2nc(-c3ccc4c(c3)NC(=O)CO4)cs2)cc1	-2.4	2.6	5.6	-0.2	30.2*	3.1
CC(O)CNc1nc2ccccc2n1CC(=O)NCCc1ccc(Cl)cc1 (configuration not stated)	27.6*	-0.3	1.1	-4.8	4.0	-2.9
SMILES	PAFAH1B2 inh	PAFAH2 FP inh	PAFAH1B3 FP inh	IMP-1 inh	pPAFAH FP inh	VIM-2 inhibitor
Cc1ccsc1C(=O)OCC(=O)NC1CCCC(C)C1C (configuration not stated)	4.8	85.0*	6.1	.	32.1*	.
CC(C)c1cccc(C2=CC(=O)C[C@H](c3ccc4c(c3)OCO4)C2)c1	-4.8	-5.1	4.1	.	2.2	.
O=C(O)c1cc(-n2nnnc2SCc2ccc([N+](=O)[O-])cc2)ccc1Cl	26.2*	3.9	4.5	-1.8	6.9	7.4
OCCN(Cc1ccccc1)CC(O)COc1ccc(-c2ccccc2)cc1 (configuration not stated)	2.0	8.2	0.1	-3.5	8.9	-2.2
O=C(CNC(=O)c1cc(S(=O)(=O)N2CCCCC2)ccc1N1CCOCC1)Nc1ccc(F)c(F)c1	3.1	1.6	0.8	.	1.5	.
Fc1ccc(C2=Nn3c(nnc3-c3ccco3)SC2)cc1	-1.8	2.6	7.8	-0.8	-0.5	3.7
COc1ccc(NC(=O)COC(=O)c2ccc(O)cc2)c([N+](=O)[O-])c1	-0.2	49.3*	6.1	-2.0	27.9*	2.7
CCN(CC)C(=O)[C@H]1CC(CC(=O)NC/C=C(\C)CCC=C(C)C)C(=O)N2CCc3c([nH]c4ccc(OC)cc34)[C@]12C (some centres not stated)	0.1	6.4	7.5	.	26.5*	.
CCCCc1ccc(-c2csc(/C(C#N)=C\c3ccc(C)o3)n2)cc1	-2.8	-8.4	-9.5	-1.6	10.1	-6.1
COc1ccc2c(c1OC)c(=O)n1c3ccc(OC(C)C(=O)NCCCN4CCOCC4)cc3c3ccnc2c31 (configuration not stated)	4.6	6.7	6.3	-1.5	5.1	11.4*
O=C(COc1coc(CN2CCc3ccccc3C2)cc1=O)Nc1cccc(F)c1	2.4	18.8	5.1	.	30.1*	.
O=C(Cc1ccc(Br)cc1)NCCc1ccc(Cl)cc1Cl	27.3*	-3.5	-1.5	-4.5	-0.1	-0.3
O=c1c2ccccc2nc2n1C(CSCc1ccc(Cl)cc1Cl)CS2 (configuration not stated)	39.3*	11.5	9.9	-3.5	3.6	-1.4
Cc1ccc(N2CCN(C(=O)N3CCOCC3)CC2)cc1C	2.9	-4.3	-3.4	-2.3	1.0	-2.5
COc1ccc(/C=C(\NC(=O)c2ccccc2)C(=O)NCCN2CCOCC2)cc1	-7.3	0.2	5.3	-2.9	-3.5	-0.6
O=C(OCC(=O)N(CCc1ccccc1)Cc1ccccc1)c1ccccc1NCCO	6.5	1.0	2.0	-1.8	9.6	-1.0
O=C(CCCN1C(=O)/C(=C\c2cccs2)SC1=S)Nc1ccc(C(=O)O)cc1	-0.8	-2.2	9.1	-1.0	7.8	-0.4
CC(NC(=O)CSc1n[nH]c(=O)[nH]c1=O)C1CC2CCC1C2 (configuration not stated)	26.9*	-3.0	4.7	-2.4	0.2	0.3
Cc1oc2ccc(NS(=O)(=O)c3ccccc3)cc2c1C(=O)Nc1ccccc1	7.9	1.4	2.8	-3.4	32.7*	-2.8
Cc1cccn2c(=O)c3cc(C(=O)NCCc4ccccc4)c(=N)n(Cc4ccco4)c3nc12	3.1	-7.9	-5.8	-3.6	13.7	9.1*
COc1ccccc1Nc1c2c(nc3ccccc13)CCC2	4.4	-5.3	9.4	-4.4	6.0	9.4*
Cc1ccc(NC(=O)CN(C)Cc2cccs2)cc1Cl	-1.2	4.7	3.4	-3.0	13.0	-3.7
